Assay results as given in ChEMBL document CHEMBL1122726, “Analogues of platelet activating factor (PAF). 1. Some modifications of the alkoxy chain” (J Med Chem, 1984).

Assays:
[1] = species on record: Oryctolagus cuniculus; test: Tested for maximum aggregation units at specified molar concentration; type: functional
Method in brief: (§1)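 Platelet-rich plasma from citrated cardiac-puncture blood of unanesthetized male New Zealand white rabbits, low-speed spin. Count adjusted with platelet-poor plasma, within 350000-600000/µL. 450 µL PRP plus 50 µL compound stock solution. EC50 taken as the concentration giving 50% of that compound's own maximum aggregation, from the mean dose-response curve of experiments with two to six replicates per dose. Maximum aggregation given in aggregation units at the stated molar concentration.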

[2] = species on record: Oryctolagus cuniculus; test: Tested for the molar concentration required to cause 50% of maximum aggregation
[3] = Ratio = (MABP / platelet EC50 ) x 10 E -8; type: functional
Method in brief: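 Intravenous dose lowering MABP by 50 mmHg in spontaneously hypertensive rats, divided by the EC50 for aggregation of rabbit platelet-rich plasma, then multiplied by 10^-8.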

[4] = system: Rattus norvegicus; test: Tested for the dose needed to decrease mean arterial blood pressure (MABP) 50 mmHg in male rats, iv; type: functional
Method in brief: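 Spontaneously hypertensive rats, arterial and venous catheters tunneled subcutaneously and exteriorized at the neck, studied at least 16 h after surgery while held in restraining cages. Compound dissolved in saline or 10-25% ethanol in saline, given as a rapid iv bolus at 1 mL/kg followed by a flush. Pressure read at 1-min intervals for 15 min after dosing. Maximum MABP change per rat, averaged per dose. Least-squares regression, solved for a −50 mmHg response.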

[5] = species on record: Rattus norvegicus; test: Tested for the molar concentration required to cause 50% of maximum aggregation; type: functional, organism-based; method in brief: as §1
[6] = species on record: Oryctolagus cuniculus; test: Tested for maximum aggregation units at specified molar concentration; g= No response; type: functional; method in brief: as §1

SMILES	Max platelet response [1]	EC50 [2] [nM]	Ratio [3]	Dose [4] [µg/kg]	EC50 [5] [nM]	Max platelet response [6]
CCCCCCCCCCCCCCc1ccc(OCC(COP(=O)([O-])OCC[N+](C)(C)C)OC(C)=O)cc1 (configuration not stated)	80	53	2.37	12.56		
CCCCCCCCCCCCCCCCCC(COP(=O)([O-])OCC[N+](C)(C)C)OC(C)=O (configuration not stated)	31		1.15	357.3	3100	
CCCCCCCCCCCCCCc1cccc(OCC(COP(=O)([O-])OCC[N+](C)(C)C)OC(C)=O)c1 (configuration not stated)	70	44	0.1	0.43		
CCCCCCCCCCCCCCCCc1ccccc1OCC(COP(=O)([O-])OCC[N+](C)(C)C)OC(C)=O (configuration not stated)		> 10000				No response
CCCCCCCCCCCCCCCCOCC(COP(=O)([O-])OCC[N+](C)(C)C)OC(C)=O (configuration not stated) [PLATELET ACTIVATING FACTOR]	71	22.2	0.56	1.25		
CCCCCCCCCCCCCCCCCCOCC(COP(=O)([O-])OCC[N+](C)(C)C)OC(C)=O (configuration not stated)	79	16	1.98	3.17		
